Assay results collected from several papers.
Protocols differ between the studies behind these lines.
MET M1250T: Hepatocyte growth factor receptor (MET, Homo sapiens, UniProt P08581, M1250T)
MET Y1235D: Hepatocyte growth factor receptor (MET, Homo sapiens, UniProt P08581, Y1235D)
MET: Hepatocyte growth factor receptor (MET, Homo sapiens, UniProt P08581)

| SMILES | target | assay | conditions | remaining binding |
| --- | --- | --- | --- | --- |
| CN(c1nccc(-c2cnn3ncccc23)n1)C1CC1 | MET M1250T | binding | 1 µM | 100% |
| O=C(c1ccc(Nc2ncc(Cl)c(-c3ccc(Cl)s3)n2)cc1)N1CCC(N2CCCC2)CC1 | MET Y1235D | binding, competition with immobilised ligand | 1 µM | 51% |
| CN1CCN(c2ccc(Nc3nccc(-c4ccccc4)n3)cc2C(F)(F)F)CC1 | MET M1250T | binding | 10 µM | 24% |
| COc1ncc2cc3ccccc3nc2c1C#N | MET | cell-free assay, competition with immobilised ligand | 5 µM | 91% |
| O=C(c1ccc(Nc2nccc(-c3cc4ccccc4s3)n2)cc1)N1CCC(N2CCCC2)CC1 | MET M1250T | binding, competition with immobilised ligand | 1 µM | 68% |
| C[C@@H]1CN(c2ccc3ncc(-c4ccc5[nH]nc(C6CC6)c5c4)n3n2)C[C@H](C)O1 | MET | binding, competition with immobilised ligand | 50 nM | 89% |
| CN(C)C(=O)Cn1cc(-c2nc([C@@](C)(c3ccc(-c4cnc(N)nc4)cc3)C3CC3)no2)cn1 | MET M1250T | cell-free assay, competition with immobilised ligand | 1 µM | 93% |
| CN(C)c1nccc(-c2cnc3ncccn23)n1 | MET M1250T | binding | 1 µM | 91% |
| Cc1nc(N2CC[C@@H](O)C2)ncc1-c1cc(C(F)(F)F)cc2[nH]ncc12 | MET | cell-free assay, competition with immobilised ligand | 1 µM | 100% |
| CN(C)c1ncc(F)c(-c2cnn3ncccc23)n1 | MET | binding | 1 µM | 97% |
| CCCCN(CCCC)C(=O)CN1C[C@H](c2cc(OC)c3c(c2)OCO3)[C@@H](C(=O)O)[C@@H]1CC(C)(C)CCC | MET Y1235D | cell-free assay, competition with immobilised ligand | 1 µM | 100% |
| CN(C)c1nccc(-c2cnn3ncccc23)n1 | MET | binding | 1 µM | 89% |
| c1cncc(-c2cccc(Nc3nccc(NC4CCCCC4)n3)c2)c1 | MET | binding, competition with immobilised ligand | 10 µM | 43% |
| CCN1CCN(Cc2ccc(C(=O)Nc3ccc(C)c(Oc4ccc5c(c4)CC(=O)N5)c3)cc2C(F)(F)F)CC1 | MET Y1235D | binding, competition with immobilised ligand | 1 µM | 100% |
| CC(C)(C)c1ccc(-c2nc(CBr)nn2-c2cccc(O)c2)cc1 | MET | cell-free assay, competition with immobilised ligand | 10 µM | 83% |
| COc1cnc(Nc2cccc(S(N)(=O)=O)c2)nc1N1CCN(c2ccccc2)CC1 | MET M1250T | binding, competition with immobilised ligand | 1 µM | 74% |
| CC1=C(C#N)[C@@H](c2ccc3[nH]nc(C)c3c2)C(C#N)=C(c2ccc(Cl)cc2)N1 | MET | cell-free assay, competition with immobilised ligand | 1 µM | 17.2% |
| COc1cnc(Nc2cccc(S(N)(=O)=O)c2)nc1N1CCN(c2ccccc2)C(=O)C1 | MET Y1235D | binding, competition with immobilised ligand | 1 µM | 100% |

| SMILES | target | assay | conditions | remaining binding |
| --- | --- | --- | --- | --- |
| c1cnn2ncc(-c3ccnc(N4CCC45COC5)n3)c2c1 | MET M1250T | binding | 1 µM | 41% |
| CNC(=O)[C@@H]1CC[C@@H](n2c(-c3ccc4cnccc4c3)nc3ccc(C(=O)NCc4cccc(C(N)=O)c4)cc32)C1 | MET Y1235D | binding, competition with immobilised ligand | 1 µM | 92% |
| CO[C@@H](C)c1c(Nc2ccc([C@@H](N(C)C(=O)C3CCS(=O)(=O)CC3)C(F)(F)F)cc2)cnc2cc(Cl)nn12 | MET M1250T | cell-free assay, competition with immobilised ligand | 1 µM | 100% |
| C[C@@H]1CCN(c2nccc(-c3cnn4ncccc34)n2)C1 | MET M1250T | binding | 1 µM | 98% |
| O=C(NCCCN1CCOCC1)c1ccc(Nc2ncc(Cl)c(-c3ccc(Cl)s3)n2)cc1 | MET | binding, competition with immobilised ligand | 1 µM | 37% |
| O=C(NCC1CCOCC1)c1n[nH]cc1NC(=O)c1c(F)cccc1F | MET | binding, competition with immobilised ligand | 1 µM | 100% |
| F[C@@H]1CCN(c2nccc(-c3cnn4ncccc34)n2)C1 | MET Y1235D | binding | 1 µM | 100% |
| Cc1cnc(Nc2ccc(C(=O)N3CCC(N4CCCC4)CC3)cc2)nc1-c1cc2ccccc2s1 | MET M1250T | binding, competition with immobilised ligand | 1 µM | 31% |
| Cn1cc(Cl)c2c(Oc3c(F)cc(Nc4cc(Cl)nc(N)n4)cc3F)ccnc21 | MET Y1235D | cell-free assay, competition with immobilised ligand | 0.1 µM | 91% |
| Nc1ncc2c(n1)-c1c([nH]c3ccc(C#CC4CC4)cc13)CCCC2 | MET | binding, competition with immobilised ligand | 1 µM | 100% |
| O=C(c1ccc(Nc2ncc(Cl)c(-c3cc4ccccc4s3)n2)cc1)N1CCC(N2CCCC2)CC1 | MET M1250T | binding, competition with immobilised ligand | 1 µM | 31% |
| CCS(=O)(=O)c1cc2cc(C[C@@](O)(CC(C)(C)c3ccc(F)cc3C(N)=O)C(F)(F)F)[nH]c2cn1 | MET | cell-free assay, competition with immobilised ligand | 1 µM | 100% |
| O=C(Nc1c[nH]nc1C(=O)NC1CCNCC1)c1cc(F)cc(F)c1 | MET Y1235D | binding, competition with immobilised ligand | 1 µM | 100% |
| O=C(NCCCC1CCCCC1)c1ccc(CNC(=O)c2cnn(-c3ccccc3)c2C(F)(F)F)cc1 | MET Y1235D | cell-free assay, competition with immobilised ligand | 0.1 µM | 100% |
| O=C(NCCCN1CCOCC1)c1ccc(Nc2nccc(-c3cc4ccccc4s3)n2)cc1 | MET M1250T | binding, competition with immobilised ligand | 1 µM | 69% |
| COc1ccnn2ncc(-c3ccnc(N(C)C)n3)c12 | MET Y1235D | binding | 1 µM | 94% |
| FC(F)(F)Oc1cccc(-c2cnc3ccc(-c4ccncc4)nn23)c1 | MET | cell-free assay, competition with immobilised ligand | 5 µM | 63% |
